Source: PMC12059896 (ACS Omega, 2025)

Legend:
PC-3 cells [1] = assay: XTT cytotoxicity assay in PC-3 cells; assay type: cell-based; conditions: 24 h and 72 h, n = 4 (Figures 6, 7)
How it was run: (§1)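 Cells kept in RPMI with 10% FBS and 1% penicillin–streptomycin at 37 °C, 5% CO2. Seeded at 6 × 10^3 (LNCaP) or 3 × 10^3 (PC-3) per well, attached 24 h, then exposed to free drugs or leucine-coupled drugs. At 24 and 72 h, XTT added for 3 h at 37 °C; absorbance read at 450 nm. Controls: 0.05% DMSO and medium alone. Mean ± SD, n = 4.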

LNCaP cells = assay: XTT cytotoxicity assay in LNCaP cells; assay type: cell-based; conditions: 24 h and 72 h, n = 4 (Figures 6, 7)
How it was run: as §1

[2] = cited from earlier work
PC-3 cells [3] = conditions: PC-3 cells do not express PSA; ref 10 (Bakthavatsalam et al. 2020); cited from earlier work

Row | Molecule | cytotoxicity of drug compared with its leucine conjugate, PC-3 (PC-3 cells [1]) | cytotoxicity of drug compared with its leucine conjugate, LNCaP (LNCaP cells) | potency relative to CPT-11 in inducing antitumor activity [2] | cytotoxicity in PC-3 cells (PC-3 cells [3])
1 | CCc1c2c(nc3ccc(O)cc13)-c1cc3c(c(=O)n1C2)COC(=O)C3(CC)OC(=O)C(N)CC(C)C (stereo not shown) [L–SN–38, NH2-Leu–SN–38] | comparable cytotoxicity | comparable cytotoxicity | – | –
2 | CO[C@H]1C(=O)[C@]2(C)[C@@H](OC)C[C@H]3OC[C@@]3(OC(C)=O)[C@H]2[C@H](OC(=O)c2ccccc2)[C@]2(O)C[C@H](OC(=O)[C@H](O)[C@@H](NC(=O)OC(C)(C)C)c3ccccc3)C(C)=C1C2(C)C [cabazitaxel] | comparable cytotoxicity | comparable cytotoxicity | – | –
3 | COC1C(=O)C2(C)C(OC)CC3OCC3(OC(C)=O)C2C(OC(=O)c2ccccc2)C2(O)CC(OC(=O)C(OC(=O)C(N)CC(C)C)C(NC(=O)OC(C)(C)C)c3ccccc3)C(C)=C1C2(C)C [L-cabazitaxel, NH2-Leu-Cabazitaxel] | comparable cytotoxicity | comparable cytotoxicity | – | –
4 | CCc1c2c(nc3ccc(O)cc13)-c1cc3c(c(=O)n1C2)COC(=O)[C@]3(O)CC [SN-38, 7-Ethyl-10-hydroxycamptothecin] | comparable cytotoxicity | comparable cytotoxicity | 100- to 1000 fold | –
5 | Ac-HSSKLQL-PAB-dithiocarbamate | – | – | – | demonstrated cytotoxicity in PC-3 cells
